Values joined by “and” are separate entries in the source; they are usually repeats but may differ in a detail not shown here. Equal entries are not always repeated.
What was measured:
[1] = system: WT PATU-8988T cells; experiment: 2D growth over time viability; format: cell-based; settings: 1 μM, 6 and 8 days
How it was run: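 PATU-8988T cells plated at 100 per well (other lines 500), with one plate per time point (days 0, 2, 4, 6, 8). Treated the day after plating with DMSO or compound and held at 37 °C, 5% CO2. Medium plus fresh compound replaced every 48 h. CellTiter-Glo luminescence read; day 0 read before treatment. Values divided by mean day 0 reading; n = 3 biological replicates.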

[2] = system: c-Myc protein levels; experiment: c-Myc protein level immunoblot; format: cell-based
[3] = system: KPC mouse-derived pancreatic cancer cells in B6 mice; experiment: KPC orthotopic pancreatic cancer mouse model; format: in vivo; settings: for survival: n = 8
How it was run: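 Pancreatic cancer cells from a KPC mouse (Pdx1-Cre, lsl-KrasG12D/+, lsl-tp53R172H/+) transplanted orthotopically into the pancreatic tail of B6 mice. Daily IP dosing with vehicle or test compound at 20 or 40 mg kg-1 began one week later. Mice were euthanised when the largest control tumour reached 2 cm in length, and tumours were collected and measured.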

[4] = system: Th-MYCN mice tumors; experiment: Th-MYCN murine neuroblastoma model; format: in vivo
How it was run: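 Tumours in TH-MYCN mice monitored weekly by palpation; mice with 4–5 mm tumours were enrolled. Groups received test compound at 40 mg kg-1 by oral gavage once or twice daily, or vehicle (5% NMP, 5% kolliphor, 20% DMSO) once daily. The twice-daily arm was capped at 56 doses. Tumour volume measured by 1 Tesla MRI under isoflurane with core temperature held at 37 °C. Two-tailed Student's t test.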

[5] = system: PATU-8988T WT Pin1 cells; experiment: 3D Matrigel dome antiproliferative assay; format: cell-based; settings: 1 μM, 9-day treatment
How it was run: (§1)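 1,000 cells per Matrigel dome, one dome per well, left 15 min at 37 °C to solidify. Medium with test compound renewed every 3 days. After 9 days, 3D CellTiter-Glo was added and the plate shaken 1 h at room temperature before reading luminescence. n = 9 biological replicates per condition.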

[6] = system: PATU-8988T Pin1 KO cells; experiment: 3D Matrigel dome antiproliferative assay; format: cell-based; settings: 1 μM, 9-day treatment
How it was run: as §1

[7] = system: IRAK1 Thr209 phosphorylation; experiment: IRAK1 Thr209 phosphorylation immunoblot; format: cell-based; settings: HeLa, 24 h post-IR
[8] = system: Tg(dβh:MYCN;dβh:EGFP) zebrafish; experiment: Zebrafish MYCN neuroblastoma initiation model; format: in vivo; settings: 25–100 μM in water
How it was run: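 Three-day-old embryos placed five per well and exposed to DMSO or test compound in egg water. Live fish imaged for bright-field and EGFP fluorescence under identical conditions. EGFP-positive tissue area quantified from the images.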

[9] = system: germinal center (GC) B cells; experiment: In vivo germinal center B cell evaluation; design: species or system mice; settings: IP 40 mg kg^−1 on days 7 and 9 after NP-OVA immunization, day 11
How it was run: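 WT mice immunised with NP-OVA and killed on day 11. Lymph node cells Fc-blocked with anti-CD16/32 (2 µg ml-1, 5–10 min), then stained 20–40 min with B220, FAS and CD38 antibodies. Germinal centre B cells gated as live/single B220+ CD38lo FAShi by flow cytometry. Two-tailed Student's t test.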

[10] = system: Myc transcriptional activity in HEK293 cells; experiment: Myc luciferase reporter assay; format: cell-based; settings: 2 μM, 48 h, cotransfected Pin1
How it was run: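 HEK293 cells (DMEM, 10% FBS, 2.5 mM L-glutamine, nonessential amino acids) grown in six-well plates to 80% confluence. Lipofected with 4× E-box-luciferase and Pin1-Flag plasmids plus β-galactosidase as internal control. Compound added at transfection; cells harvested 48 h later. Cells lysed, sonicated and cleared before luciferase read-out.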

[11] = Hepatic microsome stability; format: in vitro ADME, mouse; settings: 1 μM, 1 mg ml^−1 microsomes, NADPH
How it was run: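 Test compound (1 µM) incubated with hepatic microsomes (1 mg ml-1) in 100 mM KPi, pH 7.4. Reaction started by adding 1 mM NADPH.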

[12] = Mouse pharmacokinetic profiling; format: in vivo; settings: oral 10 mg kg^–1, three mice
[13] = system: Pin1 Cys113; experiment: CITe-Id chemoproteomic cysteine profiling; format: cell-based; settings: PATU-8988T cells, 100, 500, 1,000 nM, 5 h
How it was run: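 Live PATU-8988T cells exposed to test compound at 100, 500 or 1,000 nM for 5 h, then lysed. Lysates co-incubated with the desthiobiotin-tagged probe (2 µM) for 18 h. Probe-labelled cysteines were identified and quantified proteome-wide for dose-dependent competition.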

[14] = system: PATU-8988T cells; experiment: Apoptosis analysis; format: cell-based
How it was run: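 PATU-8988T cells treated in triplicate for 6 days with DMSO (0.1%), test compound (1.0 or 2.5 µM) or a non-covalent analogue (2.5 µM), with medium replaced on day 3. Staurosporine (1 µM, 4 h) served as positive control. Cleaved caspase 3 and Pin1 assessed by Western blot. AnnexinV-FITC/7-AAD FACS scored live, early and late apoptotic cells; mean with SD, n=3.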

[15] = system: Mino B cells; experiment: RNA-seq differential expression; format: cell-based, human; settings: 1 μM, 6 h
How it was run: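 Mino cells grown in RPMI 1640 with 15% FBS and 1% penicillin/streptomycin at 37 °C, 5% CO2 in a humidified incubator.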

[16] = system: NGP; experiment: 2D growth over time viability; format: cell-based; settings: 2.5 μM after 8 days
How it was run: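 Cells seeded at 500 per well (PATU-8988T: 100 per well) and dosed with test compound or DMSO the next day. Kept at 37 °C, 5% CO2, with medium and compound renewed every 48 h. One plate per time point (days 0, 2, 4, 6, 8); the day 0 plate was read before dosing. Viability measured by CellTiter-Glo luminescence.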

SMILES: CC(C)(C)CN(C(=O)CCl)C1CCS(=O)(=O)C1 (stereo not drawn) [Sulfopin]
- effect on cellular viability [1]: significant effect on cellular viability after 6 and 8 days
- c-Myc protein levels [2]: increased c-Myc protein levels
- survival ([3]; 20 mg kg^−1 daily): 37.5 days
- average tumor volume ([3]; 40 mg kg^−1 daily IP, 27 days, n = 4): 1,210.91 cm^3
- survival ([3]; 40 mg kg^−1 daily): 48.125 days
- average increase in survival ([3]; 40 mg kg^−1 versus control): 18.125 days and 18 days
- average increase in survival ([4]; 40 mg kg^−1 BID oral gavage): 28 days
- mice with actual reduction in tumor size (MRI) ([4]; 40 mg kg^−1 BID, 7-day treatment, n = 6): five out of six
- average increase in survival ([4]; 40 mg kg^−1 QD oral gavage): 10 days
- antiproliferative activity in 3D Matrigel domes [5]: modest antiproliferative activity
- antiproliferative activity in 3D Matrigel domes [6]: no effects observed
- concentration decreasing IRAK1 Thr209 phosphorylation [7]: ≤ 100 nM
- neuroblastoma-initiating hyperplasia [8]: significantly suppressed
- toxicity in zebrafish embryos [8]: no evidence of toxicity was observed
- proportion of GC B cells compared to vehicle [9]: 1.34 fold
- relative luciferase activity (Myc reporter) [10]: significant reduction in relative luciferase activity
- half-life in mouse hepatic microsomes [11]: 41 min
- oral bioavailability (F%) [12]: 30%
- Cmax ([12]; read-out: average cmax (peak concentration)): 11.5 µM
- cysteines with dose-dependent competition (of 162 labeled by Sulfopin-DTB) [13]: only Pin1 Cys113
- Pin1 protein levels ([14]; 5 or 6 days, 1 μM, 2.5 μM, Western blot): Pin1 levels were not changed
- induction of apoptosis ([14]; treatments of up to 6 days, 1 and 2.5 μM): does not induce apoptosis
- number of genes significantly downregulated [15]: 206
- antiproliferative effect (growth over time) [16]: significant viability effects

From publication PMC9119696 (Nature chemical biology, 2021)
